ChEMBL document CHEMBL1121887, “A new nontricyclic antidepressant agent. Synthesis and activity of N-[trans-2-(dimethylamino)cyclopentyl]-N-(3,4-dichlorophenyl)propanamide and related compounds” (1981)

What was measured:
Type in all cases: functional
Mus musculus [1] = species: Mus musculus; experiment: Antidepressant activity using apomorphine potentiation test in mice
Outline: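 Male CF-1 mice in groups of four got test compound i.p. (50 and 25 mg/kg) in 0.25% aqueous methylcellulose. 1 h later they got apomorphine 10 mg/kg s.c. and were watched 30 min for stereotyped gnawing and licking, each positive. If ≥3 were positive, the test was repeated at 0.3 log lower doses until ≤1 responded. ED50 and 95% CI by Spearman–Karber.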

Mus musculus [2] = species: Mus musculus; experiment: Antidepressant activity using oxotremorine antagonism test in mice
Mus musculus [3] = species: Mus musculus; experiment: Antidepressant activity using yohimbine potentiation test in mice

SMILES	ED50 (Mus musculus [1]; Mus musculus, read-out: ED50) [mg/kg]	ED50 (Mus musculus [2]; Mus musculus, read-out: ED50) [mg/kg]	ED50 (Mus musculus [3]; Mus musculus, read-out: ED50) [mg/kg]	ED50 (Mus musculus [2]) [mg/kg]	ED50 (Mus musculus [3]) [mg/kg]	ED50 (Mus musculus [1]) [mg/kg]
CCC(=O)N(c1cccc(C)c1)C1CCCC1N(C)C (stereo in doubt; 22)	25	1	3			
CN(C)C1CCCC1N(C(=O)c1cccs1)c1ccc(Cl)c(Cl)c1 (stereo not drawn)	> 50	10	20			
CCC(=O)N(c1cccc(Cl)c1)C1CCCC1N(C)C (stereo not drawn)	20	0.2	0.4			
CCC(=O)N(c1ccc(Cl)c(Cl)c1)C1CCCC1N1CCCC1 (stereo not drawn)	3	2	0.6			
CCC(=O)N(c1cccc(F)c1)C1CCCC1N(C)C (stereo not drawn)	5	0.6	0.4			
CCC(=O)N(c1ccc(Cl)cc1)C1CCCC1N(C)C (stereo not drawn)	> 50	0.2	3			
CCC(=O)N(c1ccccc1)C1CCCCC1N(C)C (stereo not drawn)	> 50	> 50	> 50			
CCC(=O)N(c1ccc(C#N)cc1)C1CCCC1N(C)C (stereo not drawn)	> 50	40	10			
CCC(=O)N(c1ccc(Cl)c(Cl)c1)C1CCCCCCC1N(C)C (stereo not drawn)	6	10	20			
CCC(=O)N(c1ccc(C(=O)OC)cc1)C1CCCC1N(C)C (stereo not drawn)	> 50	> 50	> 50			
CCCC(=O)N(c1ccccc1)C1CCCC1N(C)C (stereo not drawn)	40	10	6			
CC(=O)N(c1ccc(Cl)c(Cl)c1)C1CCCC1N(C)C (stereo not drawn)	20	10	9			
CCC(=O)N(c1ccc(Cl)c(Cl)c1)C1CCCC1N(CC)CC (stereo not drawn)	0.3	0.03	0.1			
CCCC(=O)N(c1ccc(Cl)c(Cl)c1)C1CCCC1N(C)C (stereo not drawn)	0.9	7	2			
C=CCNC1CCCC1N(C(=O)CC)c1ccc(Cl)c(Cl)c1 (stereo not drawn)		3	0.2			
CCC(=O)N(c1c(F)c(F)c(F)c(F)c1F)C1CCCC1N(C)C (stereo not drawn)	> 50	> 50	> 50			
CCNC1CCCC1N(C(=O)CC)c1ccc(Cl)c(Cl)c1 (stereo not drawn)		2	0.2			
CC(C)C(=O)N(c1ccc(Cl)c(Cl)c1)C1CCCC1N(C)C (stereo not drawn)	5	4	2			
CCC(=O)N(c1cccc(C)c1)C1CCCCC1N(C)C (stereo not drawn)	> 50	15	> 50			
CCC(=O)N(c1ccc(OC)cc1)C1CCCCC1N(C)C (stereo not drawn)	> 50	> 50	> 50			
CCC(=O)N(c1ccc(C(C)=O)cc1)C1CCCC1N(C)C (stereo not drawn)	> 50	40	> 50			
CCC(=O)N(c1cccc(Br)c1)C1CCCC1N(C)C (stereo not drawn)	2	0.1	0.1			
CCC(=O)N(c1ccccc1Cl)C1CCCC1N(C)C (stereo not drawn)	> 50	2	6			

SMILES	ED50 (Mus musculus [1]; Mus musculus, read-out: ED50) [mg/kg]	ED50 (Mus musculus [2]; Mus musculus, read-out: ED50) [mg/kg]	ED50 (Mus musculus [3]; Mus musculus, read-out: ED50) [mg/kg]	ED50 (Mus musculus [2]) [mg/kg]	ED50 (Mus musculus [3]) [mg/kg]	ED50 (Mus musculus [1]) [mg/kg]
CN(C)C1CCCC1N(C(=O)C1CCCCC1)c1ccc(Cl)c(Cl)c1 (stereo not drawn)	> 50	2	1			
CN(C)C1CCCC1N(C(=O)C1CC1)c1ccc(Cl)c(Cl)c1 (stereo not drawn)	0.4	0.3	0.2			
CCC(=O)N(c1ccc(Cl)c(Cl)c1)C1CCCC1N (stereo not drawn)		0.8	0.02			
CCC(=O)N(c1ccc(C)cc1)C1CCCCC1N(C)C (stereo not drawn)	> 50	> 50	> 50			
CCC(=O)N(c1cc(Cl)cc(Cl)c1)C1CCCC1N(C)C (stereo not drawn)	30	5	0.9			
CCC(=O)N(c1cccc(C(F)(F)F)c1)C1CCCC1N(C)C (stereo not drawn)	0.9	0.2	0.3			
CCC(=O)N(c1ccc(Cl)c(C)c1)C1CCCC1N(C)C (stereo not drawn)	10	2	2			
CCC(=O)N(c1ccc(OC)cc1)C1CCCC1N(C)C (stereo in doubt; 20)				20	30	
C=CCN(C)C1CCCC1N(C(=O)CC)c1ccc(Cl)c(Cl)c1 (stereo not drawn)	6	0.2	0.2			
CCC(=O)N(c1ccc(Cl)c(Cl)c1)C1CCCC1N(C)CCCN(C)C (stereo not drawn)	30	10	4			
CCC(=O)N(c1ccc(Cl)cc1)C1CCCCC1N(C)C (stereo not drawn)	14	17	35			
CCC(=O)N(c1ccc(C)cc1)C1CCCC1N(C)C (stereo in doubt; 45)	10	10	30			
CCC(=O)N(c1ccc(Cl)c(Cl)c1)C1CCCC1N(C)Cc1ccccc1 (stereo not drawn)	> 50	40	0.2			
CCC(=O)N(c1ccc([N+](=O)[O-])cc1)C1CCCC1N(C)C (stereo not drawn)	20	6	20			
CCC(=O)N(c1ccc(F)c(Cl)c1)C1CCCC1N(C)C (stereo not drawn)	0.7	2	0.2			
CCC(=O)N(c1ccc(OC)c(OC)c1)C1CCCC1N(C)C (stereo not drawn)	10	10	9			
CCC(=O)N(c1ccccc1C)C1CCCC1N(C)C (stereo not drawn)	> 50	5	7			
CCC(=O)N(c1ccc(Cl)c(Cl)c1)C1CCCC1NC (stereo not drawn)		0.3	0.4			
CCC(=O)N(c1ccc(C)cc1)C1CCCC1N(C)C (stereo in doubt; 24)				10	30	10
CCC(=O)N(c1ccc(C(F)(F)F)cc1)C1CCCC1N(C)C (stereo not drawn)	10	25	10			
CCC(=O)N(c1ccc(Br)c(Br)c1)C1CCCC1N(C)C (stereo not drawn)	0.5	0.2	0.1			
CCC(=O)N(c1ccc(Cl)c(Cl)c1)C1CCCC1N(C)C (stereo in doubt; 6) [ECLANAMINE]				0.2	0.4	10
CCC(=O)N(c1ccc(OC)cc1)C1CCCC1N(C)C (stereo in doubt; 47)	> 50	20	30			

SMILES	ED50 (Mus musculus [1]; Mus musculus, read-out: ED50) [mg/kg]	ED50 (Mus musculus [2]; Mus musculus, read-out: ED50) [mg/kg]	ED50 (Mus musculus [3]; Mus musculus, read-out: ED50) [mg/kg]	ED50 (Mus musculus [2]) [mg/kg]	ED50 (Mus musculus [3]) [mg/kg]	ED50 (Mus musculus [1]) [mg/kg]
CCC(=O)N(c1ccccc1)C1CCCC1N(C)C (cis isomer)				>50	10	>50
CN(C)C1CCCC1N(C(=O)c1ccco1)c1ccc(Cl)c(Cl)c1 (stereo not drawn)	> 50	> 50	9			
CCC(=O)N(c1ccc(Cl)c(Cl)c1)C1CCCCC1N(C)C (stereo not drawn)	20	20	30			
CCC(=O)N(c1ccc(C)c(Cl)c1)C1CCCC1N(C)C (stereo not drawn)	2	0.6	1			
CCC(=O)N(c1cc(Cl)c(Cl)c(Cl)c1)C1CCCC1N(C)C (stereo not drawn)	40	40	4			
CCC(=O)N(c1ccc(Cl)c(Cl)c1)C1CCCCCC1N(C)C (stereo not drawn)	20	6	2			
CCC(=O)N(c1ccc(Cl)c(Cl)c1)C1CCCC1N(C)CCN(C)C (stereo not drawn)	20	5	0.8			
CCC(=O)N(c1ccc(Br)cc1)C1CCCC1N(C)C (stereo not drawn)	> 50	3	2			
CCC(=O)N(c1ccccc1)C1CCCC1N(C)C (stereo in doubt; 16)				2	3	0.8
CCCN(CCC)C1CCCC1N(C(=O)CC)c1ccc(Cl)c(Cl)c1 (stereo not drawn)	> 50	0.1	2			
CCC(=O)N(c1ccc(Cl)c(Cl)c1)C1CCCC1O (stereo not drawn)	20	9	0.4			
CCC(=O)N(c1cccc(C)c1)C1CCCC1N(C)C (stereo in doubt; 44)				1	3	25
CN(C)C1CCCC1N(C=O)c1ccc(Cl)c(Cl)c1 (stereo not drawn)	> 50	40	9			
CN(C)CCCN1c2ccccc2CCc2ccccc21.Cl [IMIPRAMINE HYDROCHLORIDE]	1	1	4			
CCC(=O)N(c1ccc(F)cc1)C1CCCC1N(C)C (stereo not drawn)	> 50	0.08	5			
CCC(=O)N(c1ccc(Cl)c(Cl)c1)C1CCCC1N(C)CCc1ccccc1 (stereo not drawn)	5	0.4	0.1			
C=CC(=O)N(c1ccc(Cl)c(Cl)c1)C1CCCC1N(C)C (stereo not drawn)	5	5	2			
CCC(=O)N(c1cccc(OC)c1)C1CCCC1N(C)C (stereo not drawn)	4	4	0.8			
CN(C)C1CCCC1N(C(=O)C1CCC1)c1ccc(Cl)c(Cl)c1 (stereo not drawn)	> 50	0.6	0.8			
CN(C)C1CCCC1N(C=O)c1ccccc1 (stereo not drawn)		> 50	40			
CCC(=O)N(c1ccc(Cl)c(Cl)c1)C1CCCC1N(C)C (cis isomer) [ECLANAMINE]				2	0.9	>50
CC(=O)N(c1ccccc1)C1CCCC1N(C)C (stereo not drawn)	40	9	7			
